Data: the RNAGym collection of RNA variant scans (doi:10.1126/science.aae0568)
Fewer inactive variants are shown than the library holds.

B1: tRNA (parent)
chain: GUUCCGUUGGCGUAAUGGUAACGCGUCUCCCUCCUAAGGAGAAGACUGCGGGUUCGAGUCCCGUACGGAACG

Variants of: B1
Assay: yeast fitness relative to wild type (ratio to wild type); higher = fitter; tRNA-Arg(CCU), competitive growth, 37 C, YPD
Summary of the method: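 Variants of the tRNA-Arg(CCU) gene were chemically synthesised with a 3% per-site mutation rate across 69 sites and placed at the native genomic locus in Saccharomyces cerevisiae. Six parallel replicates of the pooled strains were competed in YPD at 37°C for 24 hours, and gene amplicons from the start and end populations were read by 100-nucleotide paired-end sequencing. Darwinian fitness relative to wild type was derived from changes in genotype frequencies. Genotypes required ≥ 100 starting reads, and estimates < 0.5 were set to 0.5.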

Variant	yeast fitness
U3A U13C C29A A43G	≤ 0.5
U3A U13C C29A U32A A43G G67C	≤ 0.5
U3A U13G	0.729
U3A U13G A70C	0.784
U3A U13G C22U A40U C55G A70G	≤ 0.5
U3A U13G C22U A40U C66G	0.627
U3A U16A C22U U35A A36C G38U G48C	≤ 0.5
U3A U16C	0.824
U3A U16C A20C A45G	≤ 0.5
U3A U16C A20C G67A	0.541
U3A U16C C27G A36U G39C U53A A70G	≤ 0.5
U3A U16C C33G	0.661
U3A U16C C33G C46U	≤ 0.5
U3A U16C C46U C49U	≤ 0.5
U3A U16C G68C	≤ 0.5
U3A U16G C46U U54A	≤ 0.5
U3A U19A	1.02
U3A U19A A57G	0.751
U3A U19A A70C	0.812
U3A U19A G68C	0.712
U3A U19C C22G A45U	≤ 0.5
U3A U19C C22G C31G A69C	≤ 0.5
U3A U19C C61G	≤ 0.5
U3A U19G A36C	≤ 0.5

Variant	yeast fitness
U3A U26C	0.884
U3A U26C C31U A40C	≤ 0.5
U3A U26C C31U G52A	≤ 0.5
U3A U26G C49A C60A	≤ 0.5
U3A U32A U59G	0.585
U3A U32C	1
U3A U32C A69U	0.685
U3A U32G G39C G52C	≤ 0.5
U3A U35A C60G	0.593
U3A U35C G63C	≤ 0.5
U3A U35G A43U A57C	≤ 0.5
U3A U35G A43U A57C C62A C66A	≤ 0.5
U3A U47A	0.744
U3A U47C	0.835
U3A U47C G51A U53C	≤ 0.5
U3A U53C C55U	≤ 0.5
U3A U54G	0.595
U3A U54G A57C	≤ 0.5
U3A U59C	0.884
U3A U64C	1.01
U3A U64C G68C	0.586
U3A U64G	0.831
U3C A14C A20C	≤ 0.5
U3C A14C A21G A37U C49A C60G	0.629

Variant	yeast fitness
U3C A14C A40U	≤ 0.5
U3C A14C A45C	≤ 0.5
U3C A14C A45C C60G	0.591
U3C A14G C22A C27G G39C	≤ 0.5
U3C A14G C29G A37U A42G	0.609
U3C A14G C30U A45C C46G A65G	≤ 0.5
U3C A14G C34G A43C	≤ 0.5
U3C A14G U19A	0.761
U3C A14U A20C C30G C55U	≤ 0.5
U3C A14U A20C C30G G58A A65G	≤ 0.5
U3C A14U A37U C60A	0.586
U3C A14U A65C	≤ 0.5
U3C A15C A43G C46G C66G A69G	≤ 0.5
U3C A15C C34G U47A C55U G68U	≤ 0.5
U3C A15C G17C C24A C31U U35C G68C	≤ 0.5
U3C A15C G51C C61A	≤ 0.5
U3C A15G	1.03
U3C A15G C30A	0.564
U3C A15G C30A A57G	≤ 0.5
U3C A15G C49G	0.556
U3C A15G G23A C60U G68C	≤ 0.5
U3C A15G G25C C66G	≤ 0.5
U3C A15U C34U A43G	0.545
U3C A15U C34U A43G C49U	≤ 0.5

Variant	yeast fitness
U3C A15U C34U A43G G68A A69U	≤ 0.5
U3C A15U C34U A43G U54C	≤ 0.5
U3C A20C C46U C60U C61U	0.759
U3C A20C G23C G56C	≤ 0.5
U3C A20C G23C G56C A65C G68A	≤ 0.5
U3C A20G A57U	0.597
U3C A20G C24U G38A G58C	≤ 0.5
U3C A20G C29G C55U	≤ 0.5
U3C A20G U59A	0.684
U3C A20G U64A A65G	≤ 0.5
U3C A20U	0.866
U3C A20U A69G	0.612
U3C A20U C24U C30A	0.656
U3C A20U C30A	0.568
U3C A20U C30U A37G A70C	0.708
U3C A20U G52C	≤ 0.5
U3C A20U U64A	0.594
U3C A21C A65C	≤ 0.5
U3C A21G	0.962
U3C A21G A43U	0.989
U3C A21G A43U A65C G68C	≤ 0.5
U3C A21G C27A A36U A40G	≤ 0.5
U3C A21G C33G C34G	≤ 0.5
U3C A21G C46A G56A	≤ 0.5

Variant	yeast fitness
U3C A21G C46G G50A	≤ 0.5
U3C A21G C49U	1.02
U3C A21G G38A G56A	≤ 0.5
U3C A21G G44C G63C	≤ 0.5
U3C A21G U32C A43U	0.722
U3C A21U G67C	≤ 0.5
U3C A36U	0.656
U3C A36U G39A	≤ 0.5
U3C A37C	0.82
U3C A37C A70G	0.555
U3C A37C A70U	0.683
U3C A37C C49U	0.681
U3C A37C C62G	0.548
U3C A37C G38A G52A G63A	≤ 0.5
U3C A37C U64A	0.598
U3C A37U G52A	≤ 0.5
U3C A37U G52A A57C C60A	≤ 0.5
U3C A40C	0.935
U3C A40C A45C	0.502
U3C A40C A45G C46A	≤ 0.5
U3C A40C C61G	0.576
U3C A40G	0.929
U3C A40G C46A	0.966
U3C A40G C46A U53C	0.663

Variant	yeast fitness
U3C A40G C62U A65U	≤ 0.5
U3C A40U C49A	0.577
U3C A40U G58A	1.02
U3C A40U G58A A69C	0.656
U3C A40U G63A A65G	0.549
U3C A42C	0.85
U3C A42C A65U	0.651
U3C A42G	0.883
U3C A42U	0.9
U3C A42U A45U U64C	0.885
U3C A42U C61G	0.66
U3C A43C C61A	0.612
U3C A43C C61U	0.707
U3C A43G	0.999
U3C A43U	0.987
U3C A43U A45G	0.567
U3C A43U A45G A69C	≤ 0.5
U3C A43U A45G G63A	≤ 0.5
U3C A43U G44C U64C	0.567
U3C A43U U53A	≤ 0.5
U3C A45C	0.856
U3C A45C G48A U54C	0.751
U3C A45U	0.999
U3C A45U G50A	0.849

Variant	yeast fitness
U3C A57C A65U	≤ 0.5
U3C A57G A69U	0.599
U3C A57G A70U	0.564
U3C A57U	0.713
U3C A65C	1
U3C A65U	0.997
U3C A69C	0.967
U3C A70C	0.993
U3C A70G	0.944
U3C C4A A15C C27G C33U C61G	≤ 0.5
U3C C4A A36U A43U	≤ 0.5
U3C C4A A45G	0.531
U3C C4G	0.891
U3C C4G A20G A43G	≤ 0.5
U3C C4G C22G C33U A36C A40U	≤ 0.5
U3C C4G G12C G44C A57U	≤ 0.5
U3C C4G U7C A21C G23C C55A U64A A65C	≤ 0.5
U3C C4G U8G C34U A37G	≤ 0.5
U3C C4U A15G U26A U32A C60G G67A	≤ 0.5
U3C C4U A20C A21U C27G A42U G52A	≤ 0.5
U3C C4U A43U G58A	≤ 0.5
U3C C4U A57G	0.677
U3C C4U A69U A70U	≤ 0.5
